ChEMBL document CHEMBL3297691, “Development and bioorthogonal activation of palladium-labile prodrugs of gemcitabine” (J Med Chem, 2014)
One block for each molecule: values may come before it. The source made the active and inactive calls. The calls are words filed in the database; no cut-off is given here.

What was measured:
Danio rerio = species on record: Danio rerio; test: Prodrug conversion in zebrafish yolk assessed as formation of rhodamine 110 at 5 uM after 24 hrs by fluorescence microscopic analysis in presence of palladium-resins; conditions: in vivo
[1] = Cytotoxicity against human BxPC3 cells after 4 days by PrestoBlue assay; conditions: BXPC-3, 96 h
[2] = Cytotoxicity against human MIAPaCa2 cells after 5 days by PrestoBlue assay; type: functional, cell-based; conditions: MIA PaCa-2, 96 h, in the assay text read “4 days” for “5 days”
BXPC-3 [3] = test: Cytotoxicity against human BxPC3 cells at 100 nM after 5 days by PrestoBlue assay in presence of palladium-resins; type: functional, cell-based
Procedure, shortened: (§1)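 BxPC-3 (RPMI; 2,500 cells/well) or Mia PaCa-2 (DMEM; 1,000 cells/well) in 10% FBS and 2 mM L-glutamine were grown 48 h, then given fresh medium with compound (3, 10, 30, 100, 300 nM), with or without Pd0-resins (0.67 mg/mL), in 0.1% DMSO. After 5 days at 37 °C and 5% CO2, PrestoBlue (10% v/v) was added for 60 min; fluorescence ex 540/em 590 nm, normalized to DMSO wells; n = 3.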

[4] = Prodrug conversion in phosphate buffered saline assessed as compound retention time at 100 uM after 6 to 24 hrs by HPLC analysis in presence of palladium-resins; type: physicochemical; conditions: buffer
Procedure, shortened: (§2)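 Prodrug at 100 μM in PBS (300 mOsm/kg, pH 7.4) was shaken at 1400 rpm and 37 °C with Pd0-resins (1 mg/mL, 4.4% w/w Pd; [Pd0] 400 μM). Samples were taken at 0, 6 and 24 h for reverse-phase HPLC with UV at 280 nm: water/acetonitrile with 0.1% formic acid, 95:5 to 5:95 over 3 min.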

[5] = Cytotoxicity against human BxPC3 cells after 5 days by PrestoBlue assay; type: functional, cell-based; conditions: BXPC-3, 96 h, in the assay text read “4 days” for “5 days”
[6] = Cytotoxicity against human MIAPaCa2 cells after 4 days by PrestoBlue assay; conditions: MIA PaCa-2, 96 h
[7] = Prodrug conversion in phosphate buffered saline assessed as formation of gemcitabine at 100 uM after 24 hrs by HPLC analysis in presence of palladium-resins; type: physicochemical; conditions: buffer
Procedure, shortened: as §2

[8] = Cytotoxicity against human BxPC3 cells at 10 to 100 nM after 5 days by PrestoBlue assay; type: cell-based; conditions: bxpc-3, 120 h, 0.1 µM
Procedure, shortened: as §1

BXPC-3 [9] = test: Cytotoxicity against human BxPC3 cells at 30 nM up to 120 hrs by IncuCyte ZOOM analysis; type: functional, cell-based
Procedure, shortened: (§3)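 BxPC-3 cells in RPMI with 10% FBS and 2 mM L-glutamine were treated once at 30 nM. Wells were imaged every 3 h for 5 d (120 h) by IncuCyte ZOOM inside the incubator (37 °C, 5% CO2). Confluence came from image analysis; n = 3, ± SD.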

[10] = Toxicity in human BxPC3 cells assessed as cell growth at 30 nM up to 120 hrs by IncuCyte ZOOM analysis; type: cell-based; conditions: bxpc-3, 120 h, 0.03 µM
Procedure, shortened: as §3

BXPC-3 [11] = test: Cytotoxicity against human BxPC3 cells at 10 to 100 nM after 5 days by PrestoBlue assay in presence of palladium-resins; type: functional, cell-based
Procedure, shortened: as §1

[12] = Cytotoxicity against human MIAPaCa2 cells at 30 to 300 nM after 5 days by PrestoBlue assay; type: cell-based; conditions: mia paca-2, 120 h, 0.3 µM
Procedure, shortened: as §1

MIA PaCa-2 = test: Cytotoxicity against human MIAPaCa2 cells at 30 to 300 nM after 5 days by PrestoBlue assay in presence of palladium-resins; type: functional, cell-based
Procedure, shortened: as §1

[13] = Prodrug conversion in phosphate buffered saline assessed as half life of formation of gemcitabine at 100 uM by HPLC analysis in presence of palladium-resins; type: physicochemical; conditions: buffer
[14] = Toxicity in human MIAPaCa2 cells assessed as induction of DNA damage by measuring phosphorylated gamma-H2AX level at 300 nM after 24 hrs by immunofluorescence analysis; type: cell-based; conditions: mia paca-2, 24 h, 0.3 µM
Procedure, shortened: (§4)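 Mia PaCa-2 cells (2,000/well, DMEM) were grown 48 h, then treated 24 h at 300 nM in 0.1% DMSO, with or without Pd0-resins (0.67 mg/mL). The prodrug–resin mix was preincubated 24 h at 37 °C before addition. Cells were fixed in 4% paraformaldehyde and permeabilized with 0.1% Triton X-100. Staining used rabbit anti-phospho-H2AX Ser139 (1:400, 1 h, RT), then Alexa 488 secondary, Hoechst and phalloidin. Imaged by confocal microscopy.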

[15] = Toxicity in human MIAPaCa2 cells assessed as induction of DNA damage by measuring phosphorylated gamma-H2AX level at 300 nM after 24 hrs by immunofluorescence analysis in presence of palladium-resins; type: cell-based; conditions: mia paca-2, 24 h, 0.3 µM
Procedure, shortened: as §4

[16] = Prodrug conversion in phosphate buffered saline assessed as gemcitabine retention time at 100 uM after 6 to 24 hrs by HPLC analysis in presence of palladium-resins; type: physicochemical; conditions: buffer
Procedure, shortened: as §2

SMILES: O=C(Nc1ccc2c(c1)Oc1cc(NC(=O)OCc3ccccc3)ccc1C21OC(=O)c2ccccc21)OCc1ccccc1
Drug metabolism (Danio rerio): metabolite_notdetected

SMILES: O=C(Nc1ccn([C@H]2O[C@H](CO)[C@@H](O)C2(F)F)c(=O)n1)OCc1ccccc1
EC50 [1]: 253 nM
EC50 [2]: 94 nM
Activity (BXPC-3 [3]): inactive
Retention_time [4]: 2.96 min

SMILES: C#CCOC(=O)OC[C@H]1O[C@H](n2ccc(N)nc2=O)C(F)(F)[C@@H]1O
EC50 [5]: 13 nM
EC50 [6]: 45 nM

SMILES: Nc1ccn([C@H]2O[C@H](COC(=O)OCc3ccccc3)[C@@H](O)C2(F)F)c(=O)n1
EC50 [5]: 12 nM
EC50 [2]: 29 nM

SMILES: C=CCOC(=O)OC[C@H]1O[C@H](n2ccc(N)nc2=O)C(F)(F)[C@@H]1O
EC50 [5]: 22 nM
EC50 [2]: 27 nM

SMILES: C#CCOC(=O)Nc1ccn([C@H]2O[C@H](CO)[C@@H](O)C2(F)F)c(=O)n1
t1/2 [13]: < 6 h
EC50 [5]: 237 nM
Drug metabolism [7]: Active
Activity [8]: Non-toxic
EC50 [2]: 1400 nM
Activity (BXPC-3 [9]): Active
Activity [10]: 100%
Activity (BXPC-3 [3]): Active
Activity [14]: Non-toxic
Activity (BXPC-3 [11]): Active
Activity [12]: Non-toxic
Retention_time [4]: 2.45 min
Activity (MIA PaCa-2): Active
Activity [15]: Toxic

The next lines start with results.

Drug metabolism (Danio rerio): metabolite_detected
SMILES: C#CCOC(=O)Nc1ccc2c(c1)Oc1cc(NC(=O)OCC#C)ccc1C21OC(=O)c2ccccc21

Drug metabolism [7]: Active
Retention_time [4]: 2.56 min
SMILES: C=CCOC(=O)Nc1ccn(C2O[C@H](CO)[C@@H](O)C2(F)F)c(=O)n1 (single isomer, unassigned)
EC50 [1]: 335 nM
Activity [8]: Non-toxic
EC50 [2]: 900 nM
Activity (BXPC-3 [9]): Active
Activity [10]: 100%
Activity (BXPC-3 [3]): Active
Activity (BXPC-3 [11]): Active
Activity [12]: Non-toxic
Activity (MIA PaCa-2): Active

Retention_time [16]: 0.93 min
SMILES: Nc1ccn([C@@H]2O[C@H](CO)[C@@H](O)C2(F)F)c(=O)n1 [GEMCITABINE]
EC50 [5]: 10 nM
EC50 [2]: 2000 nM
